A selection: hits, their analogues and other compounds. The true share with any hit is near 3.5%.
Apaf1 inhib = inhibitors of human Apaf-1 apoptosome. O14727. reconstituted apoptosome caspase-3 activity, DEVD-Rh110 fluorescence. inhibition, % at 20 µM. hit rate 0.71% among 330,000; active = inhibition of at least 40% at 20 µM;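 also: plate controls were DMSO wells for no effect and DEVD-CHO caspase inhibitor wells for full effect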
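Material: biochemical Apaf-1 apoptosome reconstitution. Medium: Hepes buffer, pH 7.5. Also added: cytochrome c activation, bis-DEVD rhodamine 110 substrate. Timing: 30 min compound preincubation, 50 min activation, room temperature. Measured by: rhodamine 110 fluorescence at Ex 480/Em 540 nm.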
PREPL inhibitor = inhibits the human prolyl oligopeptidase-like enzyme. Q4J6C6. recombinant PREPL, fluorescence polarization activity-based probe. inhibition, % at 5.96 µM. hit rate 0.68% among 320,000. AID 2751; in the data active = inhibition above about 43%;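 also: 0% = enzyme with DMSO and 100% = wells lacking enzyme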
pPAFAH FP inh = inhibitors of human plasma PAF acetylhydrolase (pPAFAH); recombinant pPAFAH, FP-rhodamine probe fluorescence polarization; inhibition, % at 3.39 µM; hit rate 1.5% among 330,000; AID 463082;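 active = inhibition above the mean inhibition across the screen plus 3 SD, cut at about 25% in these data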;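 also: inhibitors block binding of the rhodamine activity-based probe so polarization drops; 0% = enzyme with DMSO and 100% = wells lacking pPAFAH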
Target sequence (Q13093 whole entry, looked up): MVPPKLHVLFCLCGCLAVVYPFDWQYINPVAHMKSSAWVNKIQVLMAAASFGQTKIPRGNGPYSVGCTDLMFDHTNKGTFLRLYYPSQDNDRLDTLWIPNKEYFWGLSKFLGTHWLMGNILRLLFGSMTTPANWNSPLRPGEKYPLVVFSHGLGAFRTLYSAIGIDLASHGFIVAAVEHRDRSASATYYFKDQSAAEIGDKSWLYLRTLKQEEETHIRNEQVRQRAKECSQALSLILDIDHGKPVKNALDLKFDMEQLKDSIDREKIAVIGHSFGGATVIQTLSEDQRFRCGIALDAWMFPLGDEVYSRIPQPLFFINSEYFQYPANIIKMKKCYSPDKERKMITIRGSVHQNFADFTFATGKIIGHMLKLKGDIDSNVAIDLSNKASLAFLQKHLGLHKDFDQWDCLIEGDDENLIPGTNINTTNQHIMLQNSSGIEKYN
PAFAH1B3 FP inh = inhibitors of human PAFAH1B3; recombinant PAFAH1B3, FP-rhodamine probe, fluorescence polarization; inhibition, % at 3.39 µM; hit rate 0.28% among 340,000; AID 492972;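 active = inhibition above the screen-wide average of all tested compounds plus 3 SD, cut at about 25% in these data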;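 also: 0% = enzyme with DMSO only and 100% = wells lacking PAFAH1B3 protein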
PAFAH1B2 inh = blocks human PAF acetylhydrolase 1b catalytic subunit 2; P68402; recombinant PAFAH1B2, FP-rhodamine activity probe, fluorescence polarization; inhibition, % at 3.39 µM; hit rate 1.2% among 340,000;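 active = inhibition above the mean of all tested compounds plus 3 SD, cut at about 24% in these data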;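 also: 0% = enzyme with DMSO and 100% = wells lacking PAFAH1B2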
PAFAH2 FP inh = PAFAH2 (human) inhibition; recombinant PAFAH2, FP-rhodamine activity probe, fluorescence polarization; inhibition, % at 3.39 µM; hit rate 0.99% among 340,000; AID 492956;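 active = inhibition above the mean over all tested compounds plus 3 SD, cut at about 30% in these data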;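 also: inhibitors block probe labeling of enzyme so polarization drops; 0% = enzyme with DMSO and 100% = wells lacking PAFAH2 protein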
Apaf-1 inh conf2 = Apaf-1 inhibition, single-dose confirmed; shares compounds with Apaf1 inhib; reconstituted apoptosome, caspase-3 DEVD-Rh110 fluorescence; inhibition, % at 20 µM; hit rate 25% among 1,800;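 active = mean inhibition of at least 40% at 20 µM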;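 also: plate controls were DMSO wells for no effect and DEVD-CHO caspase inhibitor control wells for full effect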
Rh110 interf inh = counter-screen for Apaf-1 inhibitors: fluorescence interference; shares compounds with Apaf1 inhib; Rh110 fluorescence interference, quenched caspase reaction; activation (fluorescence interference), % at 20 µM; 1,800 tested, under 10 active;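 active = signal rise of 40% or more at 20 µM, treated as a fluorescence artifact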
Apaf1 inh interf = shows fluorescence interference in the Apaf-1 inhibitor assay format; shares compounds with Apaf1 inhib; fluorescence interference counterscreen, Apaf-1 assay format; IC50, µM; 460 tested, under 10 active; AID 588538; call rule not given here
The depositor's hits bear a star; · = no result shown.

SMILES	Apaf1 inhib	PREPL inhibitor	pPAFAH FP inh	PAFAH1B3 FP inh	PAFAH1B2 inh	PAFAH2 FP inh	Apaf-1 inh conf2	Rh110 interf inh	others
CCC1Nc2ncnc(N3CCN(c4ccccc4)CC3)c2N(Cc2ccc(C)cc2)C1=O (centres undefined)	25	-72	3	3	-6	-1	·	·
CCC[C@@H](CN1CCC[C@H]1CN1C(N)=NC[C@H]1CC(C)C)N1C[C@@H](Cc2ccccc2)N(CCc2ccc(Cl)c(Cl)c2)C1=N	68*	42	-2	6	1	-3	25	9
O=C1c2cc(F)ccc2-n2c1nc1ccccc1c2=O	63*	-8	9	16	20	25	52*	-1	Apaf1 inh interf=>100
C=CCC[C@@H](Cc1ccc(F)cc1)C(=O)OC[C@H]1CCCN1C(=O)[C@@H](CC=C)CC(=O)N[C@H](CO)Cc1ccccc1	40*	36	4	4	1	-1	34	6
COc1ccc(C(CNC(=O)c2cccc(S(=O)(=O)N(C)c3ccccc3)c2)N2CCCC2)cc1 (centres undefined)	43*	-26	8	7	-2	-3	19	7
C/C(=C\C(=S)Nc1ccccc1)Nc1ccc2ccccc2c1	41*	20	12	8	9	-3	15	4
CC(C)COCC(CN(Cc1ccccc1)c1ccccc1)N1CCCC1 (centres undefined)	49*	19	-1	11	-1	13	12	16
COC(=O)c1ccc(C(=O)OC)c(NC(=O)C2CCCO2)c1 (centres undefined)	-10	-7	4	8	2	2	·	·
CC1(C)Cc2ccccc2C(CSc2ccccc2C(=O)O)=N1	27	10	1	0	5	4	·	·
COc1cccc(C2=CC(c3ccccc3)n3nnnc3N2)c1 (centres undefined)	·	-67	12	4	6	5	·	·
Cc1cc(C)c(S(=O)(=O)/N=C2/C=C(SCC(=O)O)C(=O)c3ccccc32)cc1C	72*	·	·	37*	22	30*	55*	-2	Apaf1 inh interf=>100
O=C(NCc1ccccn1)c1ccccc1-c1ccccc1	-9	1	6	8	-2	-4	·	·
C[C@@]12C(=O)N(Cc3ccccc3)CC(=O)N1[C@H](/C=C/c1ccccc1)[C@@H]1C(=O)N(c3ccccc3)C(=O)[C@@H]12	3	-4	4	10	4	5	·	·
Cc1ccc(-c2noc(CSc3nnc(CCc4ccccc4)n3-c3ccccc3)n2)cc1	5	-5	8	0	6	-8	·	·
Cc1cc(C(=O)c2ccccc2)cc(C)c1O	·	·	·	2	2	-11	·	·
Cc1ccc(S(=O)(=O)Nc2c(C)n(C)n(-c3ccccc3)c2=O)cc1C(=O)OCC(=O)N1CCCC(C)C1 (centres undefined)	-2	1	2	8	6	18	·	·
Cc1ccc2c(CC(=O)NNC(=O)c3ccccc3O)coc2c1	-3	19	15	9	21	9	·	·
CCCC(=O)Nc1ncnc2c1ncn2[C@@H]1O[C@@H]2COP(=O)(O)O[C@H]2[C@H]1OC(=O)CCC	-4	-1	3	5	5	0	·	·
Cc1ccccc1C(=O)Nc1ccc(C(=O)NNC(=O)CCCOc2ccc(Cl)cc2Cl)cc1	-9	1	4	-4	0	-2	·	·
N#CCSc1nnc(COc2cccc3ccccc23)n1-c1ccccc1	12	-17	5	-1	12	6	·	·
Cc1ccc(-c2ccc(/C=N/N=C3/NC(=O)C(CC(=O)O)S3)o2)c([N+](=O)[O-])c1 (centres undefined)	74*	23	18	0	5	6	28	9
CC(C)CCn1c(N)c(S(=O)(=O)c2cccs2)c2nc3ccccc3nc21	51*	-2	-8	8	1	-3	28	2
Cc1cccc(C(=O)O/N=C2\CCCc3ccccc32)c1	22	5	18	3	5	16	·	·
CC1=NN(c2ccccc2)C(=O)C1N=Nc1ccc(C)cc1 (centres undefined)	-9	0	1	·	·	·	·	·
Cc1nn2c(-c3ccncc3)nnc2c2ccccc12	74*	6	1	3	-2	4	86*	1	Apaf1 inh interf=>100
